APJ ag – activates the human apelin receptor APJ | P35414 | CHO-K1 APJ PathHunter beta-arrestin, luminescence; 0% DMSO wells, 100% apelin | activation, % at 20 µM | 330,000 compounds, 0.11% hits | AID 2520;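 active means activation more than six SD over the plate average, tested at 20 µM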
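system = engineered CHO-K1 APJ arrestin reporter cells | input = 1000 cells per well | timing = overnight seeding, 90 min compound at 25 °C, 1 h detection | measured by = enzyme-fragment complementation luminescence | read-out = beta-arrestin recruitment to APJ as agonist activity, luminescent signal | control set = negative DMSO alone, positive Apelin-13 at 10 nM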
CCR6 antagonist – CCR6 (human) receptor antagonism; P51684; CHO-K1 CCR6 PathHunter beta-arrestin, luminescence, CCL20-stimulated; inhibition, % at 20 µM; 340,000 compounds, 0.49% hits;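 active means compounds whose inhibition of the agonist-driven luminescence signal at 20 µM reaches about 50%, limit read from the data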;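 further: cells stimulated with CCL20 at 14 nM final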
EBI2 block – blocks human EBI2 receptor beta-arrestin signaling; P32249; 360,000 compounds, 0.81% hits; inhibition, % at 5 µM; EBI2 beta-arrestin recruitment, luminescence, 7a,25-OHC stimulated; in the data active means inhibition above about 38%;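 further: enzyme fragment complementation signal reports receptor beta-arrestin coupling in cells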
Target sequence (P32249 whole entry, looked up, the tested form may be a part): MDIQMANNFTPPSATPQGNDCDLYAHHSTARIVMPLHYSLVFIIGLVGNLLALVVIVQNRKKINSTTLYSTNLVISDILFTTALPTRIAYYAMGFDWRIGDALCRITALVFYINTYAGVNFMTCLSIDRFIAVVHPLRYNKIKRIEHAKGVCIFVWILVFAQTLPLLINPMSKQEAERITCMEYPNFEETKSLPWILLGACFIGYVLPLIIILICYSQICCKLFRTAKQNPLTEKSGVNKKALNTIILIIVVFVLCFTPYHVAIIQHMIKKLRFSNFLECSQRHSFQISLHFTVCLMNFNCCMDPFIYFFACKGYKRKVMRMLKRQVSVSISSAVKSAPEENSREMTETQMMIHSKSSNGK
CXCR6 block – blocks human CXCR6 beta-arrestin recruitment | 360,000 compounds, 0.36% hits | CHO-K1 PathHunter CXCR6 beta-arrestin, luminescence | O00574 | inhibition, % at 20 µM; in the data active means inhibition above about 34%, passing the limit was not always enough;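 further: antagonist mode with CXCL16 agonist at 10 nM final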
Target sequence (O00574 whole entry, looked up): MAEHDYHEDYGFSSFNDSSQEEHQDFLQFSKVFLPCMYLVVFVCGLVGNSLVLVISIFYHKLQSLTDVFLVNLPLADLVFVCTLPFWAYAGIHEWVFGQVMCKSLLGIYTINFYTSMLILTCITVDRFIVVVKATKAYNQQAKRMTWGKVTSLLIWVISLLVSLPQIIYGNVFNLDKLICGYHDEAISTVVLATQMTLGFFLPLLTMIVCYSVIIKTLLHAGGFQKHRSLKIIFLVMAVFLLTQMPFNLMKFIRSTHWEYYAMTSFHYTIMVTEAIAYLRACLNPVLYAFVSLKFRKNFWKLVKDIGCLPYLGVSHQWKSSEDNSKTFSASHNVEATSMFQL
APJ antag – antagonists of human APJ apelin receptor; 330,000 compounds, 0.32% hits; P35414; AID 2521; inhibition, % at 20 µM; CHO-K1 APJ beta-arrestin complementation, luminescence;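 active means inhibition above about 40% at 20 µM, limit read from the data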;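 further: cells challenged with 10 nM apelin-13 agonist together with compound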
EBI2 antag conf – confirmation of human EBI2 receptor antagonists; shares compounds with EBI2 block; EBI2 beta-arrestin luminescence, 7a,25-OHC antagonism; inhibition, % at 5 µM; 2,400 compounds, 29% hits;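 active means inhibition of at least 50%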
EBI2 agonist – activates EBI2, counter-screen for EBI2 antagonists | shares compounds with EBI2 block | EBI2-expressing cells, agonist mode, luminescence, 60 min; 0% vehicle, 100% 7α,25-dihydroxycholesterol control | activation, % at 5 µM | 2,400 tested, under 10 active | AID 652000;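 active means activation of at least 50%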
bGal cs – inhibits E. coli beta-galactosidase, counter-screen for EBI2 antagonists; inhibition, % at 5 µM; shares compounds with EBI2 block; 2,400 compounds, 1% hits; purified beta-galactosidase, luminescent Galacton Star, 15 min; AID 652176;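 active means replicate-average signal at least 3 plate SD below neutral wells, shown as high inhibition, flagging enzyme-inhibiting false positives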;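 further: higher means stronger loss of beta-gal luminescence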
Of the large screens only hits and unclear results are named; the others gave an inactive call (follow-up assays come after a bar, where shown). Shown are actives, neighbours in structure and some others; about 1.5% of the full set was active somewhere.

CC(=O)N1CCOc2ccc(S(=O)(=O)N3CCC(C(=O)NCc4ccc(Cl)cc4)CC3)cc21	EBI2 block 90 (no result: APJ ag, CCR6 antagonist, APJ antag) | EBI2 antag conf 80 | EBI2 agonist inactive | bGal cs inactive
O=C(Nc1cccnc1)/C(N=Nc1c(Cl)cccc1Cl)=C(\O)c1ccccc1	EBI2 block 51 | EBI2 antag conf inactive | EBI2 agonist inactive | bGal cs inactive
NC(=O)c1ccc(NC(=O)C2CCCC2)cc1	none
O=C(NC12CC3CC(CC(C3)C1)C2)C1CC(=O)N(c2ccc(Br)cc2)C1 (stereo unspecified)	EBI2 block 50.6 | EBI2 antag conf inactive | EBI2 agonist inactive | bGal cs inactive
Cc1cccc(N2CCN(C(=O)c3ccc4ccccc4c3)CC2C)c1 (stereo unspecified)	EBI2 block 64.8 | EBI2 antag conf inactive | EBI2 agonist inactive | bGal cs inactive
CN(CC(=O)Nc1ccc(Cl)c(C(F)(F)F)c1)C(=O)C1CCN(C(=O)c2ccc(Cl)cc2)CC1	EBI2 block 55.6 (no result: APJ ag, APJ antag) | EBI2 antag conf inactive | EBI2 agonist inactive | bGal cs inactive
COc1ccc2nc(SCC(=O)N3CC(=O)Nc4ccccc43)c(C#N)cc2c1	EBI2 block 57 | EBI2 antag conf inactive | EBI2 agonist inactive | bGal cs inactive
OC[C@@H]1CN(Cc2ccc(F)cc2)C[C@H](n2cnc3c(NCc4ccc(F)cc4)ncnc32)O1	none (no result: APJ ag, CCR6 antagonist, APJ antag)
N#Cc1c(NC(=O)C2CCCO2)sc2c1CCCCCC2 (stereo unspecified)	none
O=C1c2ccccc2C(=O)c2c(/C=C/N3CCCCC3)ccnc21	none (no result: APJ ag, APJ antag)
O=C(CN1CCN(Cc2ccccc2)CC1)N/N=C/c1ccc(Br)s1	EBI2 block 44.2 | EBI2 antag conf inactive | EBI2 agonist inactive | bGal cs inactive
Cc1ccc(S(=O)(=O)N[C@H](C(=O)OCC(=O)N2N=C(c3ccc(Cl)cc3)CC2c2ccco2)C(C)C)cc1 (stereo partly specified)	EBI2 block 44 | EBI2 antag conf 53 | EBI2 agonist inactive | bGal cs inactive
CCOC(=O)c1c(Nc2ccccc2)sc(/C=C2\C=Nc3ccccc32)c1O	EBI2 block 53 | EBI2 antag conf inactive | EBI2 agonist inactive | bGal cs inactive
COc1ccc(Nc2nc(-c3sc(C)nc3C)cs2)cc1	EBI2 block 53 | EBI2 antag conf 53 | EBI2 agonist inactive | bGal cs inactive
Cc1ccc2c(c1)nnn2C1CCN(C(=O)c2ccccc2F)CC1	none
Cc1ccccc1NC(=O)CON=C(N)c1ccccc1	none
CC(C)(C)OC(=O)N1CCC[C@H]1c1nnc(SCC(=O)Nc2cccc(Cl)c2)o1	none
Cc1ccc(NC(=O)CSc2ncn[nH]2)c([N+](=O)[O-])c1	none
Cc1ccc(OCC(=O)N2CCC3(CC2)CC(=O)c2ccccc2O3)cc1	EBI2 block 86 | EBI2 antag conf 60 | EBI2 agonist inactive | bGal cs inactive
C=CCn1c(-c2ccccc2OC)n[nH]c1=S	none
CC(Nc1ccccc1N1CCCCC1)C(=O)N1CCc2ccccc21 (stereo unspecified)	none
O=C(CSc1ccccc1)N1CCN(S(=O)(=O)c2ccccc2F)CC1	none
Cc1cccc(OCC(=O)N2CCC(c3ccccc3)C2)c1 (stereo unspecified)	EBI2 block 46.3 | EBI2 antag conf inactive | EBI2 agonist inactive | bGal cs inactive
COc1ccccc1N1CCN(C(=O)/C=C/c2ccccc2)CC1	EBI2 block 84 | EBI2 antag conf 59 | EBI2 agonist inactive | bGal cs inactive
CS(=O)(=O)N1N=C(c2ccco2)CC1c1ccc(Cl)cc1Cl (stereo unspecified)	none
CCOc1ccc(C2=CC(=O)C[C@H](c3ccc(OC)cc3)C2)cc1	EBI2 block 76.6 | EBI2 antag conf inactive | EBI2 agonist inactive | bGal cs inactive
COc1ccc(N(CC(=O)NCCSc2ccccc2)S(=O)(=O)c2ccccc2)c(OC)c1	EBI2 block 44.6 | EBI2 antag conf inactive | EBI2 agonist inactive | bGal cs inactive
COC(=O)[C@]12CCCCC=C1N(CCC1=CCCCC1)C(=O)[C@H](CC(=O)N1CCCCC1)C2	none (no result: APJ ag, CCR6 antagonist, APJ antag)
CC(C)(O)C#Cc1ccc(C(=O)NCc2ccccc2)s1	none
CCOc1ccc2nc(COC(=O)c3cccs3)c(C(=O)c3ccccc3)[n+]([O-])c2c1	EBI2 block 47 | EBI2 antag conf inactive | EBI2 agonist inactive | bGal cs inactive
Cc1ccc(Oc2nc3ccccn3c(=O)c2/C=C(\C#N)C(=O)Nc2c(C)n(C)n(-c3ccccc3)c2=O)c(C)c1	EBI2 block 63 | EBI2 antag conf 58 | EBI2 agonist inactive | bGal cs inactive
COc1ccc(-c2cn(Cc3ccc(C(=O)NCc4ccc(C)cc4)cc3)c(C(C)N)n2)cc1 (stereo unspecified)	EBI2 block 54.5 | EBI2 antag conf inactive | EBI2 agonist inactive | bGal cs inactive
c1ccc(Oc2ncnc3oc(-c4ccccc4)cc23)cc1	EBI2 block 50.1 | EBI2 antag conf inactive | EBI2 agonist inactive | bGal cs inactive
CCCN1CCN(C(=O)C2CCN(S(=O)(=O)c3c(C)noc3/C=C/c3ccc(C)cc3)CC2)CC1	none
CCOC(=O)C1CCCN(c2c(NCCCN(CC)c3ccccc3)c(=O)c2=O)C1 (stereo unspecified)	none
O=c1[nH]nc(CNc2ccc(OC(F)(F)F)cc2)c2ccccc12	EBI2 block 51.8 | EBI2 antag conf inactive | EBI2 agonist inactive | bGal cs inactive
O=C(N/N=C/c1c[nH]c2ccccc12)c1ccccc1	none
CC(C)C(=O)N1CCC2(CC1)Oc1ccc(F)cc1C(=O)C21CC(c2cccnc2)=NO1 (stereo unspecified)	none (no result: CCR6 antagonist, EBI2 block, CXCR6 block)
CC1(C)CC(N=C2C([N+](=O)[O-])=CC=C3C2=NC2(CCCCC2)N3O)CC(C)(C)N1	none
FC(F)(F)c1ccc(Oc2ccc3cc(Br)ccc3c2)nc1	EBI2 block 83.7 | EBI2 antag conf inactive | EBI2 agonist inactive | bGal cs inactive
COc1ccc(-c2nc3cc(C)c(Br)c(C)n3c2Cc2ccccc2C(F)(F)F)cc1OC	EBI2 block 41 (no result: APJ ag, CCR6 antagonist, APJ antag) | EBI2 antag conf inactive | EBI2 agonist inactive | bGal cs inactive
CS(=O)(=O)c1nc(-c2ccccc2)cc(-c2ccccc2)c1C#N	EBI2 block 56 | EBI2 antag conf 55 | EBI2 agonist inactive | bGal cs inactive
CC(=O)Nc1cccc(OCCCNC(=O)c2ccc(C(C)(C)C)cc2)c1	none
